Laboratory results reported in ChEMBL document CHEMBL2034874, “5-acetyl-2-arylbenzimidazoles as antiviral agents. Part 4” (Eur J Med Chem, 2012).

Assays:
[1] = Cytotoxicity against BHK21 cells by MTT assay; type: cell-based, Mesocricetus auratus; settings: hamster, BHK-21 cells
Method in brief: (§1)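 Mock-infected MDBK (6×10^5 cells/mL, MEM-E with 10% horse serum) or BHK (1×10^6 cells/mL, MEM-E with 10% FBS) cells incubated with serial compound dilutions at 37 °C and 5% CO2. Viability measured by MTT after 48–96 h. CC50 by linear regression against untreated controls.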

[2] = tested on: Coxsackievirus B5; test: Antiviral activity against Coxsackie virus type B5 Ohio-1 ATCC VR-29 infected in african green monkey Vero-76 cells assessed as reduction in viral plaque after 3 days by crystal violet staining; type: functional, organism-based; settings: Enterovirus B, Ohio-1 ATCC VR-29, Vero 76, 72 h
Method in brief: (§2)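 Vero-76 monolayers (2×10^5 cells/well) infected for 2 h at 50–100 PFU/well. Unadsorbed virus removed. D-MEM with 1% inactivated FBS, 0.75% methylcellulose and serial compound dilutions added. Incubation at 37 °C for 3 days (CVB-5, HSV-1) or 5 days (RSV). Fixed and stained with 50% ethanol/0.8% crystal violet, then plaques counted. EC50 by linear regression versus untreated controls.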

[3] = Cytotoxicity against african green monkey Vero 76 cells after 48 to 96 hrs by MTT assay; type: cell-based; settings: chlorocebus sabaeus
[4] = tested on: Vaccinia virus; test: Antiviral activity against Vaccinia virus Elstree-Lister ATCC VR-1549 infected in african green monkey Vero-76 cells assessed as reduction in viral plaque after 3 days by crystal violet staining; type: functional, organism-based; settings: Orthopoxvirus vaccinia, Elstree-Lister ATCC VR-1549, Vero 76, 72 h
[5] = tested on: Human alphaherpesvirus 1; test: Antiviral activity against Herpes simplex virus type 1 KOS ATCC VR-1493 infected in african green monkey Vero-76 cells assessed as reduction in viral plaque after 3 days by crystal violet staining; type: functional, organism-based; settings: Human alphaherpesvirus 1, KOS ATCC VR1493, Vero 76, 72 h; method in brief: as §2
[6] = Cytotoxicity against MDBK cells after 48 to 96 hrs by MTT assay; type: cell-based, Bos taurus; settings: cattle; method in brief: as §1
[7] = tested on: Mammalian orthoreovirus 1; test: Antiviral activity against Reovirus 1 3651 ATCC VR-214 infected in BHK21 cells assessed as inhibition of virus-induced cytopathogenicity after 3 to 4 days by MTT assay; type: functional, organism-based; settings: Mammalian orthoreovirus 1, 3651 ATCC VR-214, BHK-21
Method in brief: (§3)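 BHK (5×10^4/well) or MDBK (3×10^4/well) cells grown to confluent monolayers overnight, infected at m.o.i. 0.01 in maintenance MEM-Earl with 0.5% inactivated FBS. Serially diluted compounds added after 1 h. Viability read by MTT after 3–4 days at 37 °C. Values are expressed as % of untreated controls, and EC50 is derived by linear regression. Duplicate samples.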

[8] = Antiviral activity against BVDV1 NADL ATCC VR-534 infected in MDBK cells assessed as inhibition of virus-induced cytopathogenicity after 3 to 4 days by MTT assay; type: functional, cell-based, Bovine viral diarrhea virus 1-NADL; settings: Bovine viral diarrhea virus isolates and strains, ATCC VR-534, MDBK; method in brief: as §3
[9] = Cytotoxicity against human MT4 cells after 96 hrs by MTT assay; type: cell-based
Method in brief: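 Exponentially growing MT-4 cells seeded at 1×10^5 cells/mL in RPMI-1640 with 10% FBS and incubated with serial compound dilutions at 37 °C and 5% CO2. Viability measured by MTT after 96 h. CC50 by linear regression against untreated controls.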

[10] = Antiviral activity against Human respiratory syncytial virus A2 ATCC VR-1540 infected in african green monkey Vero-76 cells assessed as reduction in viral plaque after 5 days by crystal violet staining; type: functional, cell-based; settings: ATCC VR-1540, Vero 76, 120 h; method in brief: as §2
[11] = tested on: Yellow fever virus; test: Antiviral activity against Yellow fever virus 17D infected in BHK21 cells assessed as inhibition of virus-induced cytopathogenicity after 3 to 4 days by MTT assay; type: functional, cell-based; settings: BHK-21
[12] = tested on: Human immunodeficiency virus 1; test: Antiviral activity against HIV1 3B infected in human MT4 cells assessed as inhibition of virus-induced cytopathogenicity after 4 days by MTT assay; type: functional, organism-based; settings: Human immunodeficiency virus 1, 3B, MT4, 96 h
Method in brief: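 MT-4 cells (1×10^4/well) in RPMI with serial compound dilutions, infected with HIV-1 IIIB at 100 CCID50 (m.o.i. 0.01). Viability measured by MTT after 4 days at 37 °C. EC50 for 50% protection from cytopathogenicity obtained by linear regression against untreated controls.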

[13] = tested on: Vesicular stomatitis Indiana virus; test: Antiviral activity against Vesicular stomatitis virus indiana ATCC VR-1540 infected in african green monkey Vero-76 cells assessed as reduction in viral plaque after 2 days by crystal violet staining; type: functional, organism-based; settings: ATCC VR-1540, Vero 76, 48 h
[14] = tested on: Poliovirus 1; test: Antiviral activity against Polio virus type 1 strain sabin ATCC VR-1562 infected in african green monkey Vero-76 cells assessed as reduction in viral plaque after 2 days by crystal violet staining; type: functional, cell-based, Human poliovirus 1 strain Sabin; settings: Enterovirus C, ATCC VR-1562, Vero 76, 48 h
[15] = Inhibition of HCV NS5B polymerase; set-up: species or system Hepacivirus hominis
[16] = tested on: Coxsackievirus B2; test: Antiviral activity against Coxsackie virus type B2; type: functional, organism-based; settings: Enterovirus B
[17] = tested on: Hepatitis C virus; test: Antiviral activity against Hepatitis C virus genotype 1b infected in human GS4.1 cells assessed as inhibition of viral replication after 72 hrs by ELISA; type: functional, organism-based, Hepacivirus hominis
Method in brief: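 Huh-7 cells carrying the genotype 1b replicon (GS4.1) seeded at 7.5×10^3/well with two-fold serial dilutions, top 75 µM, for 72 h at 37 °C. Cells fixed in acetone–methanol. NS4A quantified by ELISA with anti-NS4A antibody A-236, peroxidase conjugate and o-phenylenediamine, read at 492 nm. EC50 from four-parameter sigmoidal fit. Replicon-free Huh-7 served as negative control.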

[18] = Cytotoxicity against human GS4.1 cells assessed as decrease in cell viability by Cell Titer glo assay; type: cell-based

Structure (SMILES)	CC50 [1]	EC50 [2]	CC50 [3]	EC50 [4]	EC50 [5]	CC50 [6]	EC50 [7]	EC50 [8]	CC50 at 96 h [9]	EC50 [10]	EC50 [11]	EC50 [12]	EC50 [13]	EC50 [14]	IC50 [15]	EC50 [16]	EC50 [17]	CC50 [18]
COc1ccc(-c2nc3cc(C(C)O)ccc3[nH]2)cc1 (stereo not drawn)	> 100 µM	> 100 µM	> 100 µM	> 100 µM	> 100 µM	> 100 µM	> 100 µM	> 100 µM	≥ 100 µM	> 100 µM	> 100 µM	> 100 µM	> 100 µM	> 100 µM	–	–	–	–
O=C(O)c1ccc2c(c1)nc(-c1ccoc1)n2C1CCCCC1	–	–	–	–	–	–	–	–	–	–	–	–	–	–	1.6 µM	–	–	–
C/C(=N\NC(N)=S)c1ccc2c(c1)nc(-c1ccc(Cl)cc1)n2C1CCCCC1	> 100 µM	> 100 µM	> 100 µM	> 100 µM	> 100 µM	> 100 µM	> 100 µM	> 100 µM	17 µM	> 100 µM	> 100 µM	≥ 17 µM	> 100 µM	> 100 µM	–	–	–	–
C/C(=N\NC(N)=S)c1ccc2c(c1)nc(-c1ccc(C(F)(F)F)cc1)n2C1CCCCC1	> 100 µM	> 100 µM	> 100 µM	> 100 µM	> 100 µM	> 100 µM	> 100 µM	> 100 µM	30 µM	> 100 µM	> 100 µM	≥ 30 µM	> 100 µM	> 100 µM	–	–	–	–
COc1ccc(-c2nc3cc(C(C)=O)ccc3n2C2CCCCC2)c(OC)c1	8.5 µM	> 70 µM	70 µM	> 70 µM	> 70 µM	21 µM	> 85 µM	> 21 µM	21 µM	> 70 µM	> 8.5 µM	> 21 µM	> 70 µM	> 70 µM	–	–	–	–
COc1ccc(-c2nc3cc(C(C)=O)ccc3n2C2CCCCC2)cc1	> 100 µM	> 30 µM	30 µM	> 30 µM	> 30 µM	> 100 µM	> 100 µM	21 µM	27 µM	> 30 µM	13.4 µM	> 27 µM	> 30 µM	> 30 µM	–	–	–	–
CC(=O)c1ccc2[nH]c(-c3ccc(-c4ccc([N+](=O)[O-])cc4)cc3)nc2c1	–	–	–	–	–	–	–	–	–	–	0.5 µM	–	–	–	–	1 µM	–	–
CC(=O)c1ccc2c(c1)nc(-c1ccccc1)n2C1CCCCC1	100 µM	> 80 µM	80 µM	> 80 µM	> 80 µM	> 100 µM	> 100 µM	60 µM	37 µM	25 µM	13.2 µM	> 37 µM	> 80 µM	> 80 µM	–	–	–	–
C/C(=N\NC(N)=S)c1ccc2[nH]c(-c3ccoc3)nc2c1	> 100 µM	> 100 µM	100 µM	> 100 µM	> 100 µM	> 100 µM	> 100 µM	8 µM	86 µM	> 100 µM	> 100 µM	> 86 µM	> 100 µM	100 µM	–	–	–	–
COc1ccc(-c2nc3cc(C(C)=O)ccc3[nH]2)c(OC)c1OC	> 100 µM	> 100 µM	> 100 µM	> 100 µM	> 100 µM	> 100 µM	> 100 µM	> 100 µM	> 100 µM	> 100 µM	> 100 µM	> 100 µM	> 100 µM	> 100 µM	–	–	–	–
CC(=O)c1ccc2c(c1)nc(-c1ccc(Cl)cc1)n2C1CCCCC1	> 100 µM	> 100 µM	> 100 µM	> 100 µM	> 100 µM	> 100 µM	> 100 µM	23 µM	58 µM	> 100 µM	> 100 µM	> 58 µM	> 100 µM	> 100 µM	–	–	–	–
COc1ccc(-c2nc3cc(/C(C)=N/NC(N)=S)ccc3[nH]2)c(OC)c1	28 µM	> 100 µM	> 100 µM	–	> 100 µM	> 100 µM	> 28 µM	0.8 µM	72 µM	> 100 µM	> 28 µM	> 72 µM	> 100 µM	> 100 µM	–	–	1.11 µM	11.3 µM
COc1ccc(-c2nc3cc(/C(C)=N/NC(N)=S)ccc3n2C2CCCCC2)c(OC)c1	17 µM	> 20 µM	20 µM	> 20 µM	> 20 µM	> 100 µM	> 17 µM	4 µM	17 µM	> 20 µM	> 17 µM	≥ 17 µM	> 20 µM	> 20 µM	–	–	–	–
Nc1ccc(/C=C/c2nc3ccccc3[nH]2)cc1	–	–	–	–	–	–	–	–	–	–	–	–	–	–	–	7 µM	–	–
CC(=O)c1ccc2c(c1)nc(-c1ccc(C(F)(F)F)cc1)n2C1CCCCC1	33 µM	> 35 µM	35 µM	> 35 µM	> 35 µM	52 µM	> 33 µM	23 µM	41 µM	20 µM	> 33 µM	> 41 µM	> 35 µM	> 35 µM	–	–	–	–
COc1ccc(-c2nc3cc(/C(C)=N/O)ccc3[nH]2)c(OC)c1	> 100 µM	43 µM	> 100 µM	> 100 µM	> 100 µM	> 100 µM	> 100 µM	17 µM	≥ 100 µM	> 100 µM	> 100 µM	> 100 µM	> 100 µM	> 100 µM	–	–	–	–
COc1ccc(-c2nc3cc(C(C)O)ccc3[nH]2)c(OC)c1 (stereo not drawn)	> 100 µM	> 100 µM	> 100 µM	> 100 µM	> 100 µM	> 100 µM	> 100 µM	> 100 µM	≥ 100 µM	> 100 µM	> 100 µM	> 100 µM	> 100 µM	> 100 µM	–	–	–	–
Nc1ccc(/C=C/c2nc3cc(Cl)ccc3[nH]2)cc1	–	–	–	–	–	–	–	–	–	–	–	–	–	–	–	7 µM	–	–
O=C(O)c1ccc2c(c1)nc(-c1ccccn1)n2C1CCCCC1	–	–	–	–	–	–	–	–	–	–	–	–	–	–	4.3 µM	–	–	–
